# Measurements taken from ChEMBL document CHEMBL3600321, “Synthesis and antifungal evaluation of head-to-head and head-to-tail bisamidine compounds” (Bioorg Med Chem, 2015).
# Calls of active or inactive are those of the source. The calls are words filed in the database; no cut-off is given here.
# Legend:
# Candida albicans [1] = assay: Antifungal activity against Candida albicans WTBF-50 by microbroth dilution method; format: functional
# Procedure, shortened: (§1)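 CLSI microbroth dilution in RPMI 1640 with L-glutamine. MIC values are geometric means of three independent assays.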
# Pichia kudriavzevii = assay: Antifungal activity against Candida krusei WTBF-51 by microbroth dilution method; format: functional
# Nakaseomyces glabratus = assay: Antifungal activity against Candida glabrata ATCC 90030 WTBF-86 by microbroth dilution method; format: functional; procedure, shortened: as §1
# Candida parapsilosis = assay: Antifungal activity against Candida parapsilosis ATCC 90018 WTBF-88 by microbroth dilution method; format: functional; settings: Lodderomyces parapsilosis; procedure, shortened: as §1
# Cryptococcus neoformans = assay: Antifungal activity against Cryptococcus neoformans Cn18 (Serotype C) WTBF-106 by microbroth dilution method; format: functional
# Procedure, shortened: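 Microbroth dilution per the CLSI protocol, run in Sabouraud Dextrose Broth in place of RPMI. MIC values are geometric means of three independent assays.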
# HeLa = assay: Cytotoxicity against human HeLa cells assessed as cell viability after 72 hrs by MTS assay; format: cell-based
# Candida albicans [2] = assay: Fungicidal activity against Candida albicans WTBF-50 assessed as decrease in number of viable cells measured within 4 to 24 hrs; format: functional, organism-based
# Procedure, shortened: (§2)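 C. albicans was grown in RPMI at 37 °C to OD600 of about 1. […] Samples taken at intervals were serially diluted and plated on Sabouraud agar, and cfu/ml was counted.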
# [3] = Metabolic stability in liver microsomes (unknown origin); format: ADME
# Candida albicans [4] = assay: Fungicidal activity against Candida albicans WTBF-50 assessed as log10 reduction in CFU/ml at 4 x MIC measured within 4 hrs; format: functional; procedure, shortened: as §2
# Candida albicans [5] = assay: Fungicidal activity against Candida albicans WTBF-50 assessed as inhibition of DNA and RNA biosynthesis after 90 mins by [3H]-adenine incorporation assay; format: functional, organism-based
# Procedure, shortened: (§3)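 C. albicans was grown in RPMI at 37 °C to OD600 of about 1, then mixed with 2-fold serial dilutions of compound and one 3H precursor at 10 μCi/ml final. Incubation ran 90 min at 37 °C, about one doubling. TCA precipitate was filter-collected and scintillation-counted. Each concentration was tested in triplicate. Incorporation relative to untreated control was fitted with a four-parameter curve to give the IC50.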
# Candida albicans [6] = assay: Fungicidal activity against Candida albicans WTBF-50 assessed as inhibition of RNA biosynthesis after 90 mins by [3H]-uridine incorporation assay; format: functional, organism-based; procedure, shortened: as §3
# Candida albicans [7] = assay: Fungicidal activity against Candida albicans WTBF-50 assessed as inhibition of protein biosynthesis after 90 mins by [3H]-leucine incorporation assay; format: functional, organism-based; procedure, shortened: as §3
# Candida albicans [8] = assay: Fungicidal activity against Candida albicans WTBF-50 assessed as inhibition of cell wall biosynthesis after 90 mins by [3H]-glucosamine incorporation assay; format: functional, organism-based; procedure, shortened: as §3
# Candida albicans [9] = assay: Fungicidal activity against Candida albicans WTBF-50 assessed as inhibition of lipid biosynthesis after 90 mins by [3H]-acetate incorporation assay; format: functional, organism-based; procedure, shortened: as §3
# Candida albicans [10] = assay: Fungicidal activity against Candida albicans WTBF-50 assessed as log10 reduction in CFU/ml at 1 x MIC measured within 4 hrs; format: functional; procedure, shortened: as §2
# Candida albicans [11] = assay: Ratio of IC50 for inhibition of RNA biosynthesis in Candida albicans WTBF-50 by [3H]-uridine incorporation assay to IC50 for inhibition of DNA and RNA biosynthesis in Candida albicans WTBF-50 by [3H]-adenine incorporation assay; format: functional
# Procedure, shortened: (§4)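 The ratio was formed from IC50 values of the 3H-precursor incorporation assay: C. albicans at OD600 of about 1 in RPMI, serial compound dilutions, 10 μCi/ml final label, 90 min at 37 °C. TCA precipitate was scintillation-counted, triplicates were run, and IC50 came from a four-parameter fit.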
# Candida albicans [12] = assay: Ratio of IC50 for inhibition of cell wall biosynthesis in Candida albicans WTBF-50 by [3H]-glucosamine incorporation assay to IC50 for inhibition of DNA and RNA biosynthesis in Candida albicans WTBF-50 by [3H]-adenine incorporation assay; format: functional; procedure, shortened: as §4
# Candida albicans [13] = assay: Binding affinity to DNA in Candida albicans WTBF-50 at 4 x MIC after 30 mins by Syto9 dye-based fluorescence microscope with DAPI filter analysis
# Procedure, shortened: (§5)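 An exponential C. albicans culture was treated for 30 min with bisamidine at 4× MIC or with 33 μM Syto9. Fluorescence microscopy used the DAPI channel for the bisamidine and the GFP channel for Syto9, at 400× magnification.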
# Candida albicans [14] = assay: Binding affinity to DNA in Candida albicans WTBF-50 at 4 x MIC after 30 mins by Syto9 dye-based fluorescence microscope with GFP filter analysis; procedure, shortened: as §5
# Candida albicans [15] = assay: Fungicidal activity against Candida albicans WTBF-50 assessed as log10 reduction in CFU/ml at 1 x MIC measured within 24 hrs; format: functional; procedure, shortened: as §2
# Candida albicans [16] = assay: Fungicidal activity against Candida albicans WTBF-50 assessed as log10 reduction in CFU/ml at 2 x MIC measured within 24 hrs; format: functional; procedure, shortened: as §2
# Candida albicans [17] = assay: Fungicidal activity against Candida albicans WTBF-50 assessed as decrease in number of viable cells at 4 x MIC measured within 4 to 24 hrs; format: functional, organism-based; procedure, shortened: as §2
Compound,MIC (Candida albicans [1]) [µg/mL],MIC (Pichia kudriavzevii) [µg/mL],MIC (Nakaseomyces glabratus) [µg/mL],MIC (Candida parapsilosis) [µg/mL],MIC (Cryptococcus neoformans) [µg/mL],CC50 (HeLa) [µg/mL],Stability [3],other results
CC(=O)O.c1cc2cc(-c3ccc(-c4ccc5cc(C6=NCCCN6)oc5c4)cc3)[nH]c2cc1C1=NCCCN1,0.25,0.5,0.06,0.13,0.13,1.5,Stable,Activity (Candida albicans [2]): Dose-dependent effect; Activity (Candida albicans [4]): >3 log10CFU/ml
O=C(O)C(F)(F)F.c1cc2cc(-c3ccc(-c4cc5ccc(C6=NCCCN6)cc5[nH]4)cc3)[nH]c2cc1C1=NCCCN1,0.25,0.13,0.06,0.1,0.08,4,Stable,Activity (Candida albicans [2]): Dose-dependent effect; IC50 (Candida albicans [5]): 0.01 µg/mL; IC50 (Candida albicans [6]): 0.32 µg/mL; IC50 (Candida albicans [7]): 0.59 µg/mL; IC50 (Candida albicans [8]): 0.59 µg/mL; IC50 (Candida albicans [9]): ≥ 2 µg/mL; Activity (Candida albicans [4]): >3 log10CFU/ml; Activity (Candida albicans [10]): 3 log10CFU/ml; Ratio IC50 (Candida albicans [11]): 30; Ratio IC50 (Candida albicans [12]): 59
N=C(N)c1ccc(OCCCCCOc2ccc(C(=N)N)cc2)cc1 [PENTAMIDINE],25,19.8,3.13,12.5,≥ 100,–,–,IC50 (Candida albicans [5]): 0.19 µg/mL; IC50 (Candida albicans [6]): 12.2 µg/mL; IC50 (Candida albicans [7]): > 25 µg/mL; IC50 (Candida albicans [8]): > 25 µg/mL; IC50 (Candida albicans [9]): > 25 µg/mL
O=C(O)C(F)(F)F.c1cc2cc(-c3ccc(-c4cc5ccc(C6=NCCN6)cc5[nH]4)cc3)[nH]c2cc1C1=NCCN1,10.1,4,0.25,0.63,2,32.5,Stable,Activity (Candida albicans [13]): Active; Activity (Candida albicans [14]): Active
CC(=O)O.c1cc2cc(-c3ccc(-c4c[nH]c5cc(C6=NCCCN6)ccc45)cc3)[nH]c2cc1C1=NCCCN1,0.25,0.25,0.06,0.16,0.98,2.4,Stable,Activity (Candida albicans [2]): Dose-dependent effect; IC50 (Candida albicans [5]): 0.02 µg/mL; Activity (Candida albicans [15]): 1 log10CFU/ml; Activity (Candida albicans [16]): 4 log10CFU/ml; IC50 (Candida albicans [6]): 0.56 µg/mL; IC50 (Candida albicans [7]): 0.86 µg/mL; IC50 (Candida albicans [8]): 0.87 µg/mL; IC50 (Candida albicans [9]): ≥ 2 µg/mL; Activity (Candida albicans [4]): >3 log10CFU/ml; Ratio IC50 (Candida albicans [11]): 30; Ratio IC50 (Candida albicans [12]): 43.5
Brc1c(-c2ccc(-c3[nH]c4cc(C5=NCCCN5)ccc4c3Br)cc2)[nH]c2cc(C3=NCCCN3)ccc12.O=C(O)C(F)(F)F,0.63,0.5,0.5,0.5,0.78,0.5,Stable,–
CC(C)NC(=N)c1ccc2cc(-c3ccc(-c4cc5ccc(C(=N)NC(C)C)cc5[nH]4)cc3)[nH]c2c1.O=C(O)C(F)(F)F,0.5,0.4,0.2,0.25,1.56,3.5,Stable,–
CC(=O)O.c1cc2cc(-c3cnc(-c4cc5ccc(C6=NCCCN6)cc5[nH]4)cn3)[nH]c2cc1C1=NCCCN1,0.5,0.5,0.06,0.2,3.13,42.7,Stable,–
CC1(C)CN=C(c2ccc3cc(-c4ccc(-c5cc6ccc(C7=NCC(C)(C)CN7)cc6[nH]5)cc4)[nH]c3c2)NC1.O=C(O)C(F)(F)F,4,4,2,8,3.13,8,Stable,–
C[C@@H]1[C@H](O)[C@@H](C)/C=C/C=C/C=C/C=C/C=C/C=C/C=C/[C@H](O[C@@H]2O[C@H](C)[C@@H](O)[C@H](N)[C@@H]2O)C[C@@H]2O[C@](O)(C[C@@H](O)C[C@@H](O)[C@H](O)CC[C@@H](O)C[C@@H](O)CC(=O)O[C@H]1C)C[C@H](O)[C@H]2C(=O)O [AMPHOTERICIN B],–,–,0.25,0.31,32,–,–,Activity (Candida albicans [17]): Active; IC50 (Candida albicans [5]): 0.038 µg/mL; IC50 (Candida albicans [6]): 0.014 µg/mL; IC50 (Candida albicans [7]): 0.052 µg/mL; IC50 (Candida albicans [8]): 0.043 µg/mL; IC50 (Candida albicans [9]): 0.036 µg/mL
CC1CN=C(c2ccc3cc(-c4ccc(-c5cc6ccc(C7=NCC(C)CN7)cc6[nH]5)cc4)[nH]c3c2)NC1.O=C(O)C(F)(F)F (stereo not drawn),0.5,0.5,0.13,0.25,0.25,5.8,Stable,–
O=C(O)C(F)(F)F.c1cc2cc(-c3ccc(-c4cn5cc(C6=NCCCN6)ccc5n4)cc3)[nH]c2cc1C1=NCCCN1,0.63,4,0.25,0.25,3.13,19.7,Stable,–
CN1CCCN=C1c1ccc2cc(-c3ccc(-c4cc5ccc(C6=NCCCN6C)cc5[nH]4)cc3)[nH]c2c1,1.59,4,1.26,1,1.97,4.7,Stable,–
CC1CNC(c2ccc3cc(-c4ccc(-c5cc6ccc(C7=NC(C)CN7)cc6[nH]5)cc4)[nH]c3c2)=N1.O=C(O)C(F)(F)F (stereo not drawn),0.79,0.79,0.25,0.4,0.25,66.5,Stable,–
